Columns and labels:
[1] = Ratio of drug level in brain to plasma in wild type FVB mouse after 8 hrs; format: ADME, cell-free; conditions: read-out: BPR
How it was run: (§1)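 Single 15 mg/kg intravenous dose given to Pgp knockout and wild-type mice. Brain and plasma levels followed over 8 h, and brain/plasma ratios calculated at each time point.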

[2] = Ratio of drug level in brain to plasma in P-gp transporter knockout FVB mouse after 8 hrs; format: ADME, cell-free; conditions: read-out: BPR; how it was run: as §1
[3] = target: Voltage-gated inwardly rectifying potassium channel KCNH2 (Homo sapiens, UniProt Q12809); assay: Inhibition of human ERG
[4] = Permeability from apical to basolateral side in MDCK cells expressing human MDR1 assessed as compound recovery; format: ADME, cell-based, Canis lupus familiaris; conditions: dog, read-out: permeability
How it was run: (§2)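 Bidirectional MDR1-MDCK permeability run with 2 h incubation; percent recovery of compound determined for the A-to-B and B-to-A directions.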

[5] = Permeability from basolateral to apical side in MDCK cells expressing human MDR1 assessed as compound recovery; format: ADME, cell-based, Canis lupus familiaris; conditions: dog, read-out: permeability; how it was run: as §2
[6] = target: Melanin-concentrating hormone receptor 1 (Rattus norvegicus, UniProt P97639); assay: Displacement of [125I]-S36057 from rat MCH1 receptor
[7] = Drug uptake in rat brain at 10 mg/kg, po after 4 hrs; format: ADME, organism-based; parameters: dose 10 mg/kg, route oral; conditions: read-out: Drug uptake
How it was run: (§3)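 Rats dosed orally at 10 mg/kg. Brain (ng/g) and plasma (ng/mL) levels taken at 4 h, giving the brain-to-plasma exposure comparison.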

[8] = Plasma concentration in rat at 10 mg/kg, po after 4 hrs; format: ADME, organism-based; parameters: dose 10 mg/kg, route oral; how it was run: as §3
[9] = Apparent permeability from apical to basolateral side in MDCK cells expressing human MDR1 after 2 hrs; format: ADME, cell-based, Canis lupus familiaris; conditions: dog
How it was run: (§4)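 MDR1-MDCK monolayers; apparent permeability measured in both directions (A-to-B and B-to-A) after 2 h incubation. Efflux ratio calculated as Papp(B-to-A)/Papp(A-to-B).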

[10] = Apparent permeability from basolateral to apical side in MDCK cells expressing human MDR1 after 2 hrs; format: ADME, cell-based, Canis lupus familiaris; conditions: dog; how it was run: as §4
[11] = Efflux ratio of permeability from basolateral to apical over apical to basolateral side of MDCK cells expressing human MDR1 after 2 hrs; format: ADME, cell-based, Canis lupus familiaris; conditions: dog; how it was run: as §4
[12] = Apparent permeability of the compound at pH 7.4 by PAMPA method; format: ADME
[13] = Apparent permeability of the compound at pH 3 to 7.4 by PAMPA method; format: ADME
[14] = Plasma concentration in wild type FVB mouse at 15 mg/kg, iv after 1 hr; format: ADME, organism-based; parameters: dose 15 mg/kg, route intravenous; how it was run: as §1
[15] = Plasma concentration in P-gp transporter knockout FVB mouse at 15 mg/kg, iv after 1 hr; format: ADME, organism-based; parameters: dose 15 mg/kg, route intravenous; how it was run: as §1
[16] = Plasma concentration in wild type FVB mouse at 15 mg/kg, iv after 3 hrs; format: ADME, organism-based; parameters: dose 15 mg/kg, route intravenous; how it was run: as §1
[17] = Plasma concentration in P-gp transporter knockout FVB mouse at 15 mg/kg, iv after 3 hrs; format: ADME, organism-based; parameters: dose 15 mg/kg, route intravenous; how it was run: as §1
[18] = Plasma concentration in wild type FVB mouse at 15 mg/kg, iv after 6 hrs; format: ADME, organism-based; parameters: dose 15 mg/kg, route intravenous; how it was run: as §1
[19] = Plasma concentration in P-gp transporter knockout FVB mouse at 15 mg/kg, iv after 6 hrs; format: ADME, organism-based; parameters: dose 15 mg/kg, route intravenous; how it was run: as §1
[20] = Plasma concentration in wild type FVB mouse at 15 mg/kg, iv after 8 hrs; format: ADME, organism-based; parameters: dose 15 mg/kg, route intravenous; how it was run: as §1
[21] = Plasma concentration in P-gp transporter knockout FVB mouse at 15 mg/kg, iv after 8 hrs; format: ADME, organism-based; parameters: dose 15 mg/kg, route intravenous; how it was run: as §1
[22] = Drug uptake in wild type FVB mouse brain at 15 mg/kg, iv after 1 hr; format: ADME, organism-based; parameters: dose 15 mg/kg, route intravenous; conditions: read-out: Drug uptake; how it was run: as §1
[23] = Drug uptake in P-gp transporter knockout FVB mouse brain at 15 mg/kg, iv after 1 hr; format: ADME, organism-based; parameters: dose 15 mg/kg, route intravenous; conditions: read-out: Drug uptake; how it was run: as §1
[24] = Drug uptake in wild type FVB mouse brain at 15 mg/kg, iv after 3 hrs; format: ADME, organism-based; parameters: dose 15 mg/kg, route intravenous; conditions: read-out: Drug uptake; how it was run: as §1
[25] = Drug uptake in P-gp transporter knockout FVB mouse brain at 15 mg/kg, iv after 3 hrs; format: ADME, organism-based; parameters: dose 15 mg/kg, route intravenous; conditions: read-out: Drug uptake; how it was run: as §1
[26] = Drug uptake in wild type FVB mouse brain at 15 mg/kg, iv after 6 hrs; format: ADME, organism-based; parameters: dose 15 mg/kg, route intravenous; conditions: read-out: Drug uptake; how it was run: as §1
[27] = Drug uptake in P-gp transporter knockout FVB mouse brain at 15 mg/kg, iv after 6 hrs; format: ADME, organism-based; parameters: dose 15 mg/kg, route intravenous; conditions: read-out: Drug uptake; how it was run: as §1
[28] = Drug uptake in wild type FVB mouse brain at 15 mg/kg, iv after 8 hrs; format: ADME, organism-based; parameters: dose 15 mg/kg, route intravenous; conditions: read-out: Drug uptake; how it was run: as §1
[29] = Drug uptake in P-gp transporter knockout FVB mouse brain at 15 mg/kg, iv after 8 hrs; format: ADME, organism-based; parameters: dose 15 mg/kg, route intravenous; conditions: read-out: Drug uptake; how it was run: as §1
[30] = Ratio of drug level in brain to plasma in wild type FVB mouse after 1 hr; format: ADME, cell-free; conditions: read-out: BPR; how it was run: as §1
[31] = Ratio of drug level in brain to plasma in P-gp transporter knockout FVB mouse after 1 hr; format: ADME, cell-free; conditions: read-out: BPR; how it was run: as §1
[32] = Ratio of drug level in brain to plasma in wild type FVB mouse after 3 hrs; format: ADME, cell-free; conditions: read-out: BPR; how it was run: as §1
[33] = Ratio of drug level in brain to plasma in P-gp transporter knockout FVB mouse after 3 hrs; format: ADME, cell-free; conditions: read-out: BPR; how it was run: as §1
[34] = Ratio of drug level in brain to plasma in wild type FVB mouse after 6 hrs; format: ADME, cell-free; conditions: read-out: BPR; how it was run: as §1
[35] = Ratio of drug level in brain to plasma in P-gp transporter knockout FVB mouse after 6 hrs; format: ADME, cell-free; conditions: read-out: BPR; how it was run: as §1
[36] = Drug uptake in rat brain at 10 mg/kg, sc after 4 hrs; format: ADME, organism-based; parameters: dose 10 mg/kg, route subcutaneous; conditions: read-out: Drug uptake
How it was run: (§5)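 Rat PK with subcutaneous dosing at 10 mg/kg. Brain and plasma concentrations determined 4 h after the dose.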

[37] = Plasma concentration in rat at 10 mg/kg, sc after 4 hrs; format: ADME, organism-based; parameters: dose 10 mg/kg, route subcutaneous; how it was run: as §5
[38] = Ratio of drug level in brain to plasma in rat; format: ADME, cell-free; conditions: read-out: BPR; how it was run: as §3

Chain of Melanin-concentrating hormone receptor 1 (P97639 whole entry): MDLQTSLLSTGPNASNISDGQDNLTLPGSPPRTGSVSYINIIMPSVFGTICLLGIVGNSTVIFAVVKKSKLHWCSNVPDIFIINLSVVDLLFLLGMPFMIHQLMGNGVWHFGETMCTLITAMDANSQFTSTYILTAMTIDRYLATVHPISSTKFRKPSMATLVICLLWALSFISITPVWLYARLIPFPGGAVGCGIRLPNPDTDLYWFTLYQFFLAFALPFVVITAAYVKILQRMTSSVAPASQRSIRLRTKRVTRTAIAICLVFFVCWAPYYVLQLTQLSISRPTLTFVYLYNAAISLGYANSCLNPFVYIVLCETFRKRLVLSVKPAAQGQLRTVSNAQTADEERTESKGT
Chain of Voltage-gated inwardly rectifying potassium channel KCNH2 (Q12809 whole entry): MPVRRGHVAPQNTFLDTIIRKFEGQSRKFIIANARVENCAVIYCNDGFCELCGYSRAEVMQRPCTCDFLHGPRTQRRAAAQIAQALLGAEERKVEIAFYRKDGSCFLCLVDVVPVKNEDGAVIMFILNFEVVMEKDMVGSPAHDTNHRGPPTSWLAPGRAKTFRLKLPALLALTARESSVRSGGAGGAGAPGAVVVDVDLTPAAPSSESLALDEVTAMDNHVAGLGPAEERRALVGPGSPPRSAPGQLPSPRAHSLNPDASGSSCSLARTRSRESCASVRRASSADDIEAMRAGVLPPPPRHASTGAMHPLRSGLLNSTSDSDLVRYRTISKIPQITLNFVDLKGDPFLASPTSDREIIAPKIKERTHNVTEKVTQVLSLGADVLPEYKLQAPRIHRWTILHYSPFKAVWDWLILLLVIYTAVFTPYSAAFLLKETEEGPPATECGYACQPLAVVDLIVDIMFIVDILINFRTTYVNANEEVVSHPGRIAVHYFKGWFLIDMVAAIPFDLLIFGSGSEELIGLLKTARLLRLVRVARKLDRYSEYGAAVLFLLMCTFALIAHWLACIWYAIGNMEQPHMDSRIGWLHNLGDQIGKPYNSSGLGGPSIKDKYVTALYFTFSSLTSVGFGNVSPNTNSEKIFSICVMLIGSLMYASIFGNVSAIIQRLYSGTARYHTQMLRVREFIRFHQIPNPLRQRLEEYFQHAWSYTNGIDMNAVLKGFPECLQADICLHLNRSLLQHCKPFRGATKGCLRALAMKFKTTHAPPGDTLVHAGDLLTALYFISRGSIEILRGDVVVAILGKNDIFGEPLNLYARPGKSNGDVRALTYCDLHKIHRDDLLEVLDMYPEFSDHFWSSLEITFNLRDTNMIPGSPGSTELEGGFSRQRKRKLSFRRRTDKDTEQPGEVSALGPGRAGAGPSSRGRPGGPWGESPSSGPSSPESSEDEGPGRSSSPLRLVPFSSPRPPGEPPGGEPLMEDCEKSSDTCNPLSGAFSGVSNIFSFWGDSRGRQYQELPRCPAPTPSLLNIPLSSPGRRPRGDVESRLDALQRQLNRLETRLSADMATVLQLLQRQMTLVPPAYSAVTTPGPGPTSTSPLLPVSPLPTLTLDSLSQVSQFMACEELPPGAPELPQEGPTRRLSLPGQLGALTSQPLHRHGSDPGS

CN1CC(c2c[nH]c3cc(-n4ccc(OCc5ccccc5)cc4=O)ccc23)C1
Kp at 8 h [1]: 0.28
Kp at 8 h [2]: 2.66
IC50 [3]: 12000 nM
recovery [4]: 72%
recovery [5]: 71%
Ki [6]: 11 nM
concentration at 4 h [7]: 11 ng/g
concentration at 4 h [8]: 48 ng/mL
Papp A→B at 2 h [9]: 0.2 ×10⁻⁶ cm/s
Papp B→A at 2 h [10]: 26.3 ×10⁻⁶ cm/s
efflux ratio at 2 h [11]: 144
Papp [12]: 4.9 ×10⁻⁶ cm/s
Papp [13]: 16.4 ×10⁻⁶ cm/s
concentration at 1 h [14]: 2280 ng/mL
concentration at 1 h [15]: 3130 ng/mL
concentration at 3 h [16]: 1450 ng/mL
concentration at 3 h [17]: 1380 ng/mL
concentration at 6 h [18]: 623 ng/mL
concentration at 6 h [19]: 689 ng/mL
concentration at 8 h [20]: 538 ng/mL
concentration at 8 h [21]: 607 ng/mL
concentration at 1 h [22]: 143 ng/g
concentration at 1 h [23]: 878 ng/g
concentration at 3 h [24]: 172 ng/g
concentration at 3 h [25]: 1130 ng/g
concentration at 6 h [26]: 148 ng/g
concentration at 6 h [27]: 1580 ng/g
concentration at 8 h [28]: 144 ng/g
concentration at 8 h [29]: 1620 ng/g
Kp at 1 h [30]: 0.06
Kp at 1 h [31]: 0.28
Kp at 3 h [32]: 0.12
Kp at 3 h [33]: 0.82
Kp at 6 h [34]: 0.24
Kp at 6 h [35]: 2.3

CN1CC(c2c[nH]c3cc(-n4ccc(OCc5ccccc5F)cc4=O)ccc23)C1
Ki [6]: 6.7 nM
concentration at 4 h [7]: 22 ng/g
concentration at 4 h [8]: 140 ng/mL
Papp A→B at 2 h [9]: 0.2 ×10⁻⁶ cm/s
Papp B→A at 2 h [10]: 25.3 ×10⁻⁶ cm/s
efflux ratio at 2 h [11]: 150

CN1CC(c2c[nH]c3cc(-n4ccc(-c5ccc(Cl)cc5)cc4=O)ccc23)C1
Ki [6]: 7.8 nM
concentration at 4 h [7]: 100 ng/g
concentration at 4 h [8]: 350 ng/mL
Papp A→B at 2 h [9]: 0.9 ×10⁻⁶ cm/s
Papp B→A at 2 h [10]: 53.7 ×10⁻⁶ cm/s
efflux ratio at 2 h [11]: 60

CN1CC(c2cn(C)c3cc(-n4ccc(OCc5ccccc5)cc4=O)ccc23)C1
Ki [6]: 11 nM
concentration at 4 h [36]: 110 ng/g
concentration at 4 h [37]: 4000 ng/mL
Kp [38]: 0.03

COCCN1CC(c2c[nH]c3cc(-n4ccc(OCc5ccccc5)cc4=O)ccc23)C1
Ki [6]: 5.2 nM
concentration at 4 h [7]: 49 ng/g
concentration at 4 h [8]: 310 ng/mL
Papp A→B at 2 h [9]: 0.4 ×10⁻⁶ cm/s
Papp B→A at 2 h [10]: 34.1 ×10⁻⁶ cm/s
efflux ratio at 2 h [11]: 88

O=c1cc(OCc2ccccc2)ccn1-c1ccc2c(C3CN(CCF)C3)c[nH]c2c1
Ki [6]: 4.3 nM
concentration at 4 h [7]: 130 ng/g
concentration at 4 h [8]: 620 ng/mL
Papp A→B at 2 h [9]: 1.4 ×10⁻⁶ cm/s
Papp B→A at 2 h [10]: 58.9 ×10⁻⁶ cm/s
efflux ratio at 2 h [11]: 43

Cn1cc(C2CN(CCF)C2)c2ccc(-n3ccc(-c4ccc(F)cc4)cc3=O)cc21
Ki [6]: 9 nM
concentration at 4 h [7]: 810 ng/g
concentration at 4 h [8]: 1000 ng/mL
Papp A→B at 2 h [9]: 7.1 ×10⁻⁶ cm/s
Papp B→A at 2 h [10]: 45.4 ×10⁻⁶ cm/s
efflux ratio at 2 h [11]: 6.4
Kp [38]: 0.8

O=c1cc(OCc2ccccc2)ccn1-c1ccc2c(c1)CCN2C1CNC1
Ki [6]: 2.4 nM
concentration at 4 h [7]: 27 ng/g
concentration at 4 h [8]: 130 ng/mL

CN1CC(N2CCc3cc(-n4ccc(OCc5ccccc5)cc4=O)ccc32)C1
Ki [6]: 2.5 nM
concentration at 4 h [7]: 780 ng/g
concentration at 4 h [8]: 500 ng/mL
Papp A→B at 2 h [9]: 2.6 ×10⁻⁶ cm/s
Papp B→A at 2 h [10]: 36.5 ×10⁻⁶ cm/s
efflux ratio at 2 h [11]: 14

O=c1cc(OCc2ccccc2)ccn1-c1ccc2c(c1)CCN2C1CN(CCF)C1
Ki [6]: 4.9 nM
concentration at 4 h [7]: 520 ng/g
concentration at 4 h [8]: 420 ng/mL
Papp A→B at 2 h [9]: 17.7 ×10⁻⁶ cm/s
Papp B→A at 2 h [10]: 38.2 ×10⁻⁶ cm/s
efflux ratio at 2 h [11]: 2.2

CN1CC(N2CCc3cc(-n4ccc(-c5ccc(Cl)cc5)cc4=O)ccc32)C1
Ki [6]: 4.9 nM
concentration at 4 h [7]: 600 ng/g
concentration at 4 h [8]: 190 ng/mL
Kp [38]: > 3

O=c1cc(-c2ccc(Cl)cc2)ccn1-c1ccc2c(c1)CCN2C1CN(CCF)C1
Ki [6]: 6.5 nM
concentration at 4 h [7]: 1100 ng/g
concentration at 4 h [8]: 650 ng/mL
Papp A→B at 2 h [9]: 28.9 ×10⁻⁶ cm/s
Papp B→A at 2 h [10]: 30.1 ×10⁻⁶ cm/s
efflux ratio at 2 h [11]: 1

From ChEMBL document CHEMBL1828609, “Strategies to lower the Pgp efflux liability in a series of potent indole azetidine MCHR1 antagonists” (Bioorg Med Chem Lett, 2011)
